Shown is part of a subset that was picked to be rich in hits.
Lipid droplet – modulators of hepatic lipid droplet formation; AML12 mouse hepatocytes, oleate lipid droplets, BODIPY imaging; inhibition, % at 6.5 µM; hit rate 0.4% among 240,000; AID 1656;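 active = lipid droplet intensity inhibited by at least 50%, with more than 500 cells counted; inconclusive = wells with under 300 cells, treated as cytotoxic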
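Test system: AML12 mouse liver cells; schedule: overnight exposure; technique: high-content imaging of BODIPY-stained droplets and DAPI nuclei; read-out: % inhibition of corrected integrated BODIPY droplet signal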
Redox H2O2 prof – compounds producing H2O2 with reducing agent – biochemical, NIH compound library profiling, artefact control for MLSCN library redox annotation, primary screen; AID 878; hit rate 0.03% among 200,000; DTT-dependent redox cycling H2O2, phenol red/HRP absorbance; 100% = 100 µM peroxide control, 0% = buffer; activation, % at 10 µM;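 active = activation of at least 50% relative to the plate's high and low controls in the primary single-dose screen; inactive = activation below 50%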;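 note: compound incubated with DTT at 0.8 mM final as the reducing agent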
MPTP block – permeability transition pore inhibition | inhibition, % at 10 µM | hit rate 1.4% among 360,000 | isolated mouse mitochondria, Ca2+ swelling absorbance, 30 min | AID 602449;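 active = inhibition of 50% or more, scaled per plate between neutral and stimulator controls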
T cruzi repl – T. cruzi replication inhibition; T. cruzi beta-gal in NIH3T3, luminescence, 90 h; inhibition, % (test concentration not listed); hit rate 1.4% among 300,000; AID 1885;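 active = mean inhibition across valid replicates above about 55%, limit read from the data; inconclusive = mean below that limit but half or more replicates reach it; inactive = mean below it, under half of replicates reach it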;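 note: signal also drops with host cell toxicity which is not excluded here; higher percent means less beta-gal luminescence so fewer parasites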
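Incubation – ≥90 h infection period, 3 h prior cell attachment · System – NIH/3T3 fibroblasts plus reporter T. cruzi · Doses – compound pinned at 50 nL/well, DMSO · Read-out basis – percent inhibition of parasite-derived β-gal signal · Signal – luminescent β-galactosidase signal after 60 min lysis · Also added – 5000 T. cruzi trypomastigotes/well · Medium – Low-serum DMEM with 2% FBS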
Lmaj promast – Leishmania major promastigote growth inhibition. Leishmania major promastigotes, resazurin fluorescence viability. inhibition, % at 10 µM. hit rate 9% among 200,000; in the data active = inhibition above about 50%;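 note: promastigotes grown with compound for 44 hours at 28 °C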
Of the large screens only hits and unclear results are named; the others gave an inactive call.

CC(C)c1ccc(-c2nnc(SCC(=O)NC3CC3)n2C)cc1	none (no result: Redox H2O2 prof, Lmaj promast)
O=C(Oc1cccc2c(O)cccc12)c1ccco1	none (no result: Lipid droplet, Redox H2O2 prof, T cruzi repl, Lmaj promast)
CC1(C)C(=O)Nc2ccccc2N1C(=O)COC(=O)c1ccc(Cl)c(S(=O)(=O)NCc2ccccc2)c1	Lmaj promast 99
Cc1ccc2c(c1)sc(-c1ccc(N(C)C)cc1)[n+]2C	T cruzi repl 61.8 (no result: Redox H2O2 prof, Lmaj promast)
COC(=O)c1cn(-c2ccccc2)nc1-c1ccc(OC)cc1	none
COc1cc(CN2CCC(C(=O)N3CCC(C)CC3)CC2)cc(Br)c1O	Lmaj promast 82 (no result: Lipid droplet)
CS(=O)(=O)N(CC(=O)Nc1cccc([N+](=O)[O-])c1)c1ccccc1	none
CC(O)CN(C)CC/C=C1/c2ccccc2CSc2ccccc21 (stereo unspecified)	Lmaj promast 98
Cc1cc(C)c(S(=O)(=O)N(C2=NCCS2)S(=O)(=O)c2c(C)cc(C)cc2C)c(C)c1	Lmaj promast 98.2
O=C(N/N=C/c1ccccn1)c1ccc(N/N=C/c2ccccn2)cc1	none
O=C(Nc1cccc2ccccc12)C1CCN(C(=O)NCc2ccccc2)CC1	none (no result: Lipid droplet)
CC(C)CN1C(=O)c2ccc(C(=O)Nc3c[nH]c(=O)[nH]c3=O)cc2C1=O	none
CCCCC1(Cc2cccc([N+](=O)[O-])c2)C(=O)N(c2ccccc2)N(c2ccccc2)C1=O	Lmaj promast 58
Cc1csc2c(N3CCC(C(=O)O)CC3)ncnc12	none (no result: Redox H2O2 prof, Lmaj promast)
COc1ccc(C(=O)C2CCCN(Cc3ccc4nonc4c3)C2)c(OC)c1 (stereo unspecified)	T cruzi repl 69.7, Lmaj promast 88.4
CCC(Sc1nc2cc3c(cc2c(=O)n1Cc1ccco1)OCO3)C(=O)Nc1ccccc1OC (stereo unspecified)	none (no result: Lipid droplet)
COc1ccc(CCNC(=O)C2CCC(C(C)(C)C)CC2)cc1OC (stereo unspecified)	none (no result: Redox H2O2 prof, Lmaj promast)
O=C(NCCCN1CCOCC1)c1sc2cc([N+](=O)[O-])ccc2c1Cl	Lmaj promast 86
CCOc1ccc2oc(=O)cc(CN3CCN(Cc4ccccc4)CC3)c2c1	T cruzi repl 58 (no result: Redox H2O2 prof, Lmaj promast)
Cc1ccc(C)c(NC(=S)NC2CC3CCCC(C2)N3CC(C)C)c1 (stereo unspecified)	Lmaj promast 65.1
CCOC(=O)c1c(NC(=O)C2COc3ccccc3O2)sc2c1CCN(Cc1ccccc1)C2 (stereo unspecified)	Lmaj promast 57.8
CSc1ccc(CN2CCC(CO)(Cc3ccc(Cl)cc3)CC2)cc1	Lmaj promast 87.0
COc1ccc(Br)cc1CN1CCCC(C(=O)N2CCCCC2)C1 (stereo unspecified)	none
CCN1CCN(c2ccc(NC(=O)c3cccc(S(=O)(=O)N4CCCC4)c3)cc2)CC1	none (no result: Lipid droplet, Redox H2O2 prof, T cruzi repl, Lmaj promast)
COc1ccccc1CC(Cc1nc2ccccc2[nH]1)c1nc2ccccc2[nH]1 (stereo unspecified)	Lmaj promast 98.2
COc1ccccc1-c1cc(C(F)(F)F)nc(S(C)(=O)=O)n1	none
Cc1cc(C)nc(NC(=NCCc2c[nH]c3ccccc23)NC(=O)Nc2ccccc2)n1	Lmaj promast 73
CNC(=S)Nc1ccc(OCc2ccccc2)cc1	none
O=C(COC(=O)Cc1ccc(Cl)cc1Cl)NCCC1=CCCCC1	Lmaj promast 54
OCCN1CCN(c2ncnc3c2sc2nc(N4CCOCC4)c4c(c23)CCC4)CC1	T cruzi repl 60 (no result: Lipid droplet)
FC(F)(F)c1ccccc1NC(=S)N/N=C1\CC2CC=CC12 (stereo unspecified)	none (no result: T cruzi repl)
COC(=O)Cc1ccc(NC(=O)c2ccc(Br)o2)cc1	none
CCOC(=O)CC/C(=N\NC(N)=O)c1ccc(OC)c(Cl)c1	none (no result: Lipid droplet, Redox H2O2 prof, Lmaj promast)
Cc1cc(C(=O)N/N=C/c2sc(N3CCOCC3)nc2-c2ccccc2)c(C)o1	Lmaj promast 52
CN(C)S(=O)(=O)c1ccc(NC(=O)CN2C(=O)NC(Cc3ccccc3)C2=O)cc1 (stereo unspecified)	none (no result: Lipid droplet, Redox H2O2 prof, T cruzi repl, Lmaj promast)
CCOC(=O)c1c(NC(=O)C2CCCN(S(=O)(=O)c3ccccc3)C2)sc2c1CCCC2 (stereo unspecified)	Lmaj promast 81.4
COc1ccc(/C=C2/SC(=O)N(CCNC(=O)C3CCCN3C(=O)c3cccs3)C2=O)cc1 (stereo unspecified)	Lmaj promast 76 (no result: Redox H2O2 prof)
O=C(CN1CCCc2ccccc21)NC(=O)NC1CCCCC1	none
O=C1CN(C(=O)c2ccc(Br)o2)C(c2ccccc2)c2cc(F)ccc2N1 (stereo unspecified)	Lmaj promast 92.4 (no result: Lipid droplet)
COc1ccc(COc2ccccc2C(=O)Nc2ccccn2)cc1[N+](=O)[O-]	Lmaj promast 62
Cc1cc(S(=O)(=O)N2CCCC(N(C)CCc3ccccn3)C2)c(C)s1 (stereo unspecified)	none (no result: Redox H2O2 prof, Lmaj promast)
CCc1cccc(CC)c1NC(=O)COC(=O)CC1c2ccccc2CCN1S(=O)(=O)c1ccc(F)cc1 (stereo unspecified)	Lmaj promast 98
CN(C)c1ccc(/C=C/C(=O)c2ccc3c(c2)OCO3)cc1	none (no result: Lipid droplet, Redox H2O2 prof, T cruzi repl, Lmaj promast)
COc1ccccc1CC(=O)Nc1ccc2c(c1)C(=O)NC2=O	Lmaj promast 100
CCOC(=O)N1CCC(N2CCCC(CO)(Cc3cccc(OC)c3)C2)CC1 (stereo unspecified)	Lmaj promast 87
CCCCN1C2=C(C(=O)CC(C)(C)C2)C(c2ccccc2)C2=C1c1ccccc1C2=O (stereo unspecified)	Lmaj promast 84
CCOC(=O)C1=C(O)/C(=C\c2ccc(CNS(=O)(=O)c3ccc(Br)cc3)o2)N=C1C	Lmaj promast 65.9
CC[n+]1c(/C=C(/C)SC)sc2ccccc21	Lmaj promast 82.5
COC(=O)c1sc(N)c(C(=O)OC)c1COC(=O)C12CC3CC(CC(O)(C3)C1)C2	none (no result: Redox H2O2 prof, Lmaj promast)
CS(=O)(=O)N1CCN(c2ccnc3cc(Cl)ccc23)CC1	none
CN1C(=O)[C@H]2[C@@H](C3CC3)N3C(=O)CN(CCO)C(=O)[C@@]3(Cc3ccccc3)[C@H]2C1=O	none (no result: Redox H2O2 prof, Lmaj promast)
Cc1ccc(N=Nc2ccc(O)c3ncccc23)cc1C	T cruzi repl 66, Lmaj promast 100
CC1CCCC(C)N1C(=O)COC(=O)CNS(=O)(=O)c1ccc2ccccc2c1 (stereo unspecified)	none (no result: Lipid droplet, Redox H2O2 prof, T cruzi repl, Lmaj promast)
O=C(Cc1ccc(-n2c(=O)c3ccccc3n(Cc3ccccc3Cl)c2=O)cc1)NCC1CCCO1 (stereo unspecified)	Lmaj promast 100.1
Cc1ccc(S(=O)(=O)N2CCC(C(=O)O)CC2)cc1	none
Cc1ccc(Sc2ccc(CN3CCCCC3)cc2[N+](=O)[O-])cc1	Lmaj promast 79
COc1ccc(S(=O)(=O)NN(C)C)cc1N(C)S(=O)(=O)c1ccc(Cl)cc1	none
COc1ccc(C(=O)C2CCCN(Cc3nc4ccccc4nc3C)C2)cc1OC (stereo unspecified)	Lmaj promast 79.5
Fc1ccc(-c2csc(/C=C/c3ccc4c(c3)OCO4)n2)cc1	none
c1ccc(-c2nnc(-c3ccccn3)c(-c3ccccn3)n2)nc1	none (no result: Redox H2O2 prof, Lmaj promast)
